Laboratory results taken from ChEMBL document CHEMBL1275385, “Discovery and biological evaluation of potent, selective, orally bioavailable, pyrazine-based blockers of the Na(v)1.8 sodium channel with efficacy in a model of neuropathic pain” (Bioorg Med Chem, 2010).
In brackets after ≈: the same amount, converted by molar mass. Activity calls are given as the source filed them.

Legend:
[1] = Aqueous solubility of the compound; assay type: physicochemical; conditions: buffer
[2] = biological target: Sodium channel protein type 10 subunit alpha (Homo sapiens, UniProt Q9Y5Y9); experiment: Inhibition of human recombinant NaV1.8 expressed in HEK293 cells by conventional voltage clamp electrophysiology assay; assay type: cell-based
Outline: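 HEK-293 cells stably expressing human Nav1.8 were recorded by conventional whole-cell voltage clamp with the holding potential at the inactivation V1/2, −40 mV. DMSO stocks (10 mM) were diluted into extracellular solution (final DMSO <0.1%) and gravity-perfused at 1–2 mL/min at 21–25 °C. Each compound was run at 1–3 concentrations with 2–6 measurements each; estimates averaged.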

[3] = biological target: T1, Sodium channel protein type 2 subunit alpha (Homo sapiens, UniProt Q99250); experiment: Inhibition of human recombinant NaV1.2 by electrophysiology
Outline: (§1)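 Whole-cell voltage clamp of HEK-293 cells expressing recombinant human Nav1.2. Membrane potential was held at the V1/2 of steady-state inactivation, −60 mV. Compounds came from 10 mM DMSO stocks, diluted in extracellular solution (final DMSO <0.1%) and perfused at 1–2 mL/min at room temperature (21–25 °C). Tested at 1–3 concentrations with 2–6 measurements each; estimates averaged. Single-point data given as % inhibition at 3 µM.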

[4] = biological target: Sodium channel protein type 10 subunit alpha (Rattus norvegicus, UniProt Q62968); experiment: Inhibition of tetrodotoxin-resistant NaV1.8 in rat dorsal root ganglion neurons at holding potential -100 mV by whole-cell patch clamp electrophysiology assay; assay type: tissue-based
[5] = biological target: Sodium channel protein type 10 subunit alpha (Mus musculus, UniProt Q6QIY3); experiment: Inhibition of mouse NaV1.8 expressed in HEK293 cells by isotopic efflux assay; assay type: cell-based
Outline: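 HEK293 cells stably expressing mouse Nav1.8 were loaded overnight with radiotracer, then stimulated. Efflux was read at a single time point on the linear part of the efflux curve. % inhibition = (1 − [test − reference blocker]/[control − reference blocker]) × 100. Eight-point concentration–response curves run in duplicate gave the IC50.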

[6] = Clearance in rat microsomes; assay type: ADME, Liver, Microsome
[7] = biological target: T1, Sodium channel protein type 2 subunit alpha; experiment: Inhibition of human recombinant NaV1.2 at 3 uM by electrophysiology; outline: as §1
[8] = Selectivity ratio of IC50 for human NaV1.8 to IC50 for human Nav1.2
[9] = organism: Homo sapiens; experiment: Selectivity ratio of IC50 for human NAv1.8 to IC50 for human Nav1.2
Outline: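 Ratio of the IC50 values from whole-cell voltage clamp of human Nav1.8 (held at −40 mV) and human Nav1.2 (held at −60 mV), both expressed in HEK-293 cells. Each channel was held at its inactivation V1/2.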

[10] = Oral bioavailability in rat at 3 mg/kg; assay type: ADME, organism-based; conditions: in vivo
Outline: (§2)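 Rat pharmacokinetics (n = 3) after a single 3 mg/kg iv or po dose. Plasma clearance, Vss, half-life and oral bioavailability were derived from plasma exposure.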

[11] = tested on: Plasma; experiment: Plasma protein binding in rat; assay type: ADME, cell-free
[12] = biological target: Substance-P receptor (Homo sapiens) (UniProt P25103); experiment: Inhibition of human NK1 receptor at 10 uM
[13] = Volume of distribution at steady state in rat at 3 mg/kg, iv; assay type: ADME, organism-based; set-up: dose 3 mg/kg, route intravenous; conditions: in vivo, read-out: Vdss; outline: as §2
[14] = Half life in rat at 3 mg/kg, iv; assay type: ADME, organism-based; set-up: dose 3 mg/kg, route intravenous; conditions: in vivo; outline: as §2
[15] = tested on: Rattus norvegicus; experiment: Analgesic activity in Sprague-Dawley rat L5/L6 spinal nerve injury Chung model of neuropathic pain assessed as reduction of von Frey hair-induced paw withdrawal threshold at 100 mg/kg, po administered 60 mins before von Frey hair challenge; assay type: functional
Outline: (§3)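 Rats with L5/L6 spinal nerve ligation (Kim and Chung method) dosed orally at 10, 30 or 100 mg/kg, 60 min before von Frey testing of paw withdrawal threshold on the injured and contralateral sides. At least six animals per group, compared with vehicle-treated animals; mean ± SEM, ANOVA with post-hoc tests (P <0.05). ED50 estimated by least-squares linear regression.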

[16] = Inhibition of BZD receptor at 10 uM
[17] = biological target: Beta-2 adrenergic receptor (Homo sapiens) (UniProt P07550); experiment: Inhibition of human adrenergic beta2 receptor at 10 uM
[18] = Cmax in rat at 3 mg/kg, po; assay type: ADME, organism-based; set-up: dose 3 mg/kg, route oral; conditions: in vivo
[19] = tested on: Rattus norvegicus; experiment: Analgesic activity in po dosed Sprague-Dawley rat L5/L6 spinal nerve injury Chung model of neuropathic pain assessed as reduction of von Frey hair-induced paw withdrawal threshold administered 60 mins before von Frey hair challenge; assay type: functional; outline: as §3
[20] = Half life in rat at 3 mg/kg, po; assay type: ADME, organism-based; set-up: dose 3 mg/kg, route oral; conditions: in vivo; outline: as §2
[21] = Selectivity ratio of IC50 for tetrodotoxin-resistant NaV1.8 in rat dorsal root ganglion neurons to IC50 for human Nav1.2; assay type: tissue-based
Outline: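 Ratio of the IC50 for native TTX-resistant current in dissociated rat DRG neurons (held at V1/2, −40 mV) to the IC50 for recombinant human Nav1.2 in HEK-293 cells (held at −60 mV).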

Sodium channel protein type 10 subunit alpha (Rattus norvegicus, UniProt Q62968), sequence (Q62968 whole entry): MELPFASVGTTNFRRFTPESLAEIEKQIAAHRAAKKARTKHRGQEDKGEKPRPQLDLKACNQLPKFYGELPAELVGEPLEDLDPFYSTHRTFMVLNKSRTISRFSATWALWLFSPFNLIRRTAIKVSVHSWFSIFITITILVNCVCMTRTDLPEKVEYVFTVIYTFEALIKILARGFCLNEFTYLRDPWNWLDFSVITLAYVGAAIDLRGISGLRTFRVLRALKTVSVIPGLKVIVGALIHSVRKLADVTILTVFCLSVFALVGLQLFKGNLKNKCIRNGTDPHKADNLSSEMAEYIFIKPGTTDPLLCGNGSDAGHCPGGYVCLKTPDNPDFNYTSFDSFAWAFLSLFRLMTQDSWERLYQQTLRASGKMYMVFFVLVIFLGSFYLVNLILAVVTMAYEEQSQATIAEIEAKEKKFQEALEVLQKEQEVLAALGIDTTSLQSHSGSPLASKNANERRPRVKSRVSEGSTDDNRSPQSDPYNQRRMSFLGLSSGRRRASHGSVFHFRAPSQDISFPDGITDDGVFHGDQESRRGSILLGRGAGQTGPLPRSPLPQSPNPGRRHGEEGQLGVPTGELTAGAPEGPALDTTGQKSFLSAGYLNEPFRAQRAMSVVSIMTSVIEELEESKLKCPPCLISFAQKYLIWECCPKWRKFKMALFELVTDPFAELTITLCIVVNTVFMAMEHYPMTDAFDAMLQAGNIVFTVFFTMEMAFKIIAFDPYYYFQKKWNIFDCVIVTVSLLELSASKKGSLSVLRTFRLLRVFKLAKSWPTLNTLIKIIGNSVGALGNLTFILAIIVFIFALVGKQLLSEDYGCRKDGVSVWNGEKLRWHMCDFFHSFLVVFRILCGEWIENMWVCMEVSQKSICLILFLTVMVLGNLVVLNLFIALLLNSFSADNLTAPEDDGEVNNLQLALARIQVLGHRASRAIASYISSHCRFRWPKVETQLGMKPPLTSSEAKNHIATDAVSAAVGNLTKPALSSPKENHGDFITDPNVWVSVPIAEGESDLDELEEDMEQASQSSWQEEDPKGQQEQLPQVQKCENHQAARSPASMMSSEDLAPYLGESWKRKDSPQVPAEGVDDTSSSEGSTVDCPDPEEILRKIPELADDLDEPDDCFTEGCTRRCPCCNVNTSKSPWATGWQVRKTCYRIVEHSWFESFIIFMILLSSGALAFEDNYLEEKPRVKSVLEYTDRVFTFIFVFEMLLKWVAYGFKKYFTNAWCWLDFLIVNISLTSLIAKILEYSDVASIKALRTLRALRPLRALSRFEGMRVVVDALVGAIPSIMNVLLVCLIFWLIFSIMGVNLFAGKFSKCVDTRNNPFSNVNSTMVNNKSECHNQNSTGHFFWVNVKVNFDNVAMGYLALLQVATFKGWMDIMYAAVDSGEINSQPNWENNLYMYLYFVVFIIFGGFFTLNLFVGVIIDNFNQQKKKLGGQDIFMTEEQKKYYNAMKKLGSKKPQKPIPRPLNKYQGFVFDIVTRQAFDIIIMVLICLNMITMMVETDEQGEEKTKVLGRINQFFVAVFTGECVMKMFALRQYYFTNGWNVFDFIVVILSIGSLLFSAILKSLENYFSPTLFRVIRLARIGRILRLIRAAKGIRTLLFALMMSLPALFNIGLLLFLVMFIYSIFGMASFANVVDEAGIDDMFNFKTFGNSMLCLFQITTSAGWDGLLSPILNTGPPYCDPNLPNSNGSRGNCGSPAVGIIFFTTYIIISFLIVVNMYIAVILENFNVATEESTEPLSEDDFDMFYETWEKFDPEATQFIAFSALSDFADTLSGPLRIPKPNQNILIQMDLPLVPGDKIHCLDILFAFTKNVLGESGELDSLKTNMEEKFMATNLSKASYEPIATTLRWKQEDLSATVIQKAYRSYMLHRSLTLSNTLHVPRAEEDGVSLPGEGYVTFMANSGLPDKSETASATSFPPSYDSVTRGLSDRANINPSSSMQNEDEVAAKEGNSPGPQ
Sodium channel protein type 10 subunit alpha (Homo sapiens, UniProt Q9Y5Y9), sequence (Q9Y5Y9 whole entry, the tested form may be a part): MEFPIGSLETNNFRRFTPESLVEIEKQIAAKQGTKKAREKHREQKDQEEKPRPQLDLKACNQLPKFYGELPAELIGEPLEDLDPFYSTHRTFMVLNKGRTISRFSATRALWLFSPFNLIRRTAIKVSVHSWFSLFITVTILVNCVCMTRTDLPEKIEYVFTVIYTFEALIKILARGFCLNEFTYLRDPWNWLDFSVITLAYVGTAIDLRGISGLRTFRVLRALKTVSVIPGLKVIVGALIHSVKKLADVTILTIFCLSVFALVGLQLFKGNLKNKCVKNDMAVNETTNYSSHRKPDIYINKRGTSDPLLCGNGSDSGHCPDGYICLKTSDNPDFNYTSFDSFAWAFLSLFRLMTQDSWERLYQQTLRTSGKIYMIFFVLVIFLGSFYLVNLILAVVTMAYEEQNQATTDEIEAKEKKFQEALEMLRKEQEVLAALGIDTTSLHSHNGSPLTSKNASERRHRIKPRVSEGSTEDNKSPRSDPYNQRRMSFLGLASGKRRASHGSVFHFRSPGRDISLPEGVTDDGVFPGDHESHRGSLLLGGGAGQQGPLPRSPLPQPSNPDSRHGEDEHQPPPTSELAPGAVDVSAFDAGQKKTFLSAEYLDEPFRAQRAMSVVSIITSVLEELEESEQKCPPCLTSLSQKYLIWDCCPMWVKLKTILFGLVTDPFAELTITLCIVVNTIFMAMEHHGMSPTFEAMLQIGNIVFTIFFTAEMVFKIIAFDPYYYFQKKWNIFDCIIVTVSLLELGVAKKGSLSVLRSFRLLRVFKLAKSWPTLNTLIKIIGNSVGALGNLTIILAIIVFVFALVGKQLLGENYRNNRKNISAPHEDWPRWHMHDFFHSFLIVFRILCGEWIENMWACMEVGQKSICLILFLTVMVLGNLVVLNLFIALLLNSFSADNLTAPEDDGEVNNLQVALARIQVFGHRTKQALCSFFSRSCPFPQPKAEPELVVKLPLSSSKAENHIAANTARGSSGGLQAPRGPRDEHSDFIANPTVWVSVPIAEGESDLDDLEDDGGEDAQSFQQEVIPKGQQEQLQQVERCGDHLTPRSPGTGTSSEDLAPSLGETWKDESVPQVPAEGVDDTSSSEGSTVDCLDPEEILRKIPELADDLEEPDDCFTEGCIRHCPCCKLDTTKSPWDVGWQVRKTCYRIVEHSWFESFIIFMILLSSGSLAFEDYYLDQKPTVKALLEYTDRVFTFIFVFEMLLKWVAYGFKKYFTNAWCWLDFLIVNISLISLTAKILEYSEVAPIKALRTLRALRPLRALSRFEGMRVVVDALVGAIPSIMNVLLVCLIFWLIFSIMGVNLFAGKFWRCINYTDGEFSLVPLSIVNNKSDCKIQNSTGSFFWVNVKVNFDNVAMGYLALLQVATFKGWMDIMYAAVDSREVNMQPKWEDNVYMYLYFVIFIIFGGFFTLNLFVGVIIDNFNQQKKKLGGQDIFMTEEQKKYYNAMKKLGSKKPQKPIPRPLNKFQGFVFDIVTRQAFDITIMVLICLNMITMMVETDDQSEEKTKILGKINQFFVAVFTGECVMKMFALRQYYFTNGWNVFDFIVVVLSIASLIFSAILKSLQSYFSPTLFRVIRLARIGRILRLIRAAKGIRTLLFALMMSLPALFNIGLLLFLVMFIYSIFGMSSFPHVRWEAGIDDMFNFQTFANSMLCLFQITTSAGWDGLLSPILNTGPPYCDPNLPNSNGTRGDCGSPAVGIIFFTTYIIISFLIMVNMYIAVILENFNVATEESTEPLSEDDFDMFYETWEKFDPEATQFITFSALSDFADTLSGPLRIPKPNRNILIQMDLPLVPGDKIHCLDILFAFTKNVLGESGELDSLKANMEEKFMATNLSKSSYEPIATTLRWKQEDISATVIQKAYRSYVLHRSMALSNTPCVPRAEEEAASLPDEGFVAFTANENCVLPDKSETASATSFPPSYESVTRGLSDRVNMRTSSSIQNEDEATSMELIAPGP
Substance-P receptor (Homo sapiens), sequence (P25103 whole entry): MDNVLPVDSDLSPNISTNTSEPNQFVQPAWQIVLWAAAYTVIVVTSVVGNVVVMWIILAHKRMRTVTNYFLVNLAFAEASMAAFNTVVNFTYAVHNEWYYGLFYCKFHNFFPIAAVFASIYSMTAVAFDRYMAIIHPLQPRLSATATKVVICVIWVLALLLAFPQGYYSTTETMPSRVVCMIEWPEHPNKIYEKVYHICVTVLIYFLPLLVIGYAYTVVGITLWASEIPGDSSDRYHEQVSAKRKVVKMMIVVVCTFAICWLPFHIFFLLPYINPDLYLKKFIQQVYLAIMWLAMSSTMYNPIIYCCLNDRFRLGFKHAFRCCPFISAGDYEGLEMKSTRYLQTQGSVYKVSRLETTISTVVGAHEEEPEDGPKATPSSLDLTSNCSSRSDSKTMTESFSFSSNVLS
Beta-2 adrenergic receptor (Homo sapiens), sequence (P07550 whole entry, looked up): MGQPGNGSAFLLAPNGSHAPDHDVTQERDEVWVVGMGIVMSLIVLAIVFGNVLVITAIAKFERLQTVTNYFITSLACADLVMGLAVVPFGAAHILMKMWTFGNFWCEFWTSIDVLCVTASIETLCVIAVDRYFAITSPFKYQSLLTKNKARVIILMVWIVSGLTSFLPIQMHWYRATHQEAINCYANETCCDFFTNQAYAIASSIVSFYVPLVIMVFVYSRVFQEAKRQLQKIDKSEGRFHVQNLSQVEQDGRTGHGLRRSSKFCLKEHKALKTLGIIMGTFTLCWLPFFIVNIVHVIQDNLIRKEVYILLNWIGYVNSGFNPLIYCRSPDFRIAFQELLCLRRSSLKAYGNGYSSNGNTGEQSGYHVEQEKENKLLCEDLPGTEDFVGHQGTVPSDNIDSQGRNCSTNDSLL

O=C(NCc1cccnc1N1CCCC1)c1cncc(-c2ccc(Cl)cc2)n1
solubility [1]: 0.65 µg/mL (≈ 1.65 µM)
IC50 [2]: 30 nM
IC50 [3]: 1000 nM
IC50 [4]: 550 nM
IC50 [5]: 210 nM

Cc1cccc(NC(=O)c2cncc(-c3ccc(OC(F)(F)F)cc3)n2)c1
solubility [1]: < 0.1 µg/mL
IC50 [2]: 5 nM
IC50 [3]: 2200 nM
IC50 [4]: 16 nM
IC50 [5]: 66 nM

CC(C)Oc1cccc(NC(=O)c2cncc(-c3ccc(C#N)cc3)n2)c1
solubility [1]: 0.08 µg/mL (≈ 0.223 µM)
IC50 [2]: 49 nM
IC50 [3]: 9100 nM
CL [6]: 120 µL/min
IC50 [4]: 130 nM
IC50 [5]: 730 nM

CCOc1ccc(-c2cncc(C(=O)NCc3ccccc3C)n2)cc1
solubility [1]: 0.14 µg/mL (≈ 0.403 µM)
IC50 [2]: 2 nM
IC50 [3]: 470 nM
CL [6]: 630 µL/min
IC50 [4]: 19 nM
IC50 [5]: 110 nM

Cc1ccccc1CNC(=O)c1cncc(-c2ccc(Cl)cc2)n1
solubility [1]: < 0.1 µg/mL
inhibition [7]: 2%
IC50 [2]: 27 nM
IC50 [4]: 110 nM
IC50 [5]: 1340 nM

O=C(NCc1cccnc1N1CCOCC1)c1cncc(-c2ccc(Cl)cc2)n1
solubility [1]: 2.7 µg/mL (≈ 6.59 µM)
inhibition [7]: 11%
IC50 [2]: 37 nM
CL [6]: 410 µL/min
IC50 [4]: 280 nM
IC50 [5]: 2500 nM

Cc1ccccc1CNC(=O)c1cncc(-c2ccc(OC(F)(F)F)cc2)n1
IC50 [2]: 18 nM
IC50 [3]: 1200 nM
IC50 [4]: 170 nM
IC50 [5]: 240 nM

O=C(NCc1cccnc1Cl)c1cncc(-c2ccc(OC(F)(F)F)cc2)n1
IC50 [2]: 99 nM
IC50 [3]: 3900 nM
CL [6]: 143 µL/min
IC50 [4]: 90 nM
IC50 [5]: 1030 nM

O=C(NCc1ccncc1N1CCOCC1)c1cncc(-c2ccc(Cl)cc2)n1
IC50 [2]: 320 nM
IC50 [5]: 4140 nM

O=C(NCc1cccnc1)c1cncc(-c2ccc(Cl)cc2)n1
solubility [1]: 1 µg/mL (≈ 3.08 µM)
IC50 [5]: 11000 nM

O=C(NCCc1ccc(Cl)cc1)c1cncc(-c2ccc(Cl)cc2)n1
solubility [1]: < 0.1 µg/mL
IC50 [2]: 19 nM
IC50 [3]: 1000 nM
IC50 [4]: 360 nM
IC50 [5]: 2680 nM
Ratio IC50 [8]: 53
Ratio IC50 [9]: 53

CCOc1ccc(-c2cncc(C(=O)Nc3cccc(C)c3)n2)cc1
solubility [1]: < 0.1 µg/mL
IC50 [2]: 1 nM
IC50 [3]: 1000 nM
IC50 [4]: 68 nM
IC50 [5]: 650 nM

O=C(NCc1cnccc1N1CCOCC1)c1cncc(-c2ccc(Cl)cc2)n1
IC50 [5]: 29100 nM

Cc1cc(C)cc(NC(=O)c2cncc(-c3ccc(C#N)cc3)n2)c1
solubility [1]: 0.03 µg/mL (≈ 0.0914 µM)
bioavailability [10]: 0%
Activity [11]: 55.2%
IC50 [2]: 8 nM
inhibition [12]: inactive
Vd [13]: 5.1 L/kg
half-life [14]: 1.6 h
IC50 [3]: 1600 nM
CL [6]: 140 µL/min
inhibition in vivo at 100 mg/kg [15]: < 20%
IC50 [4]: 84 nM
inhibition [16]: inactive
IC50 [5]: 470 nM
inhibition [17]: inactive

Cc1ccccc1CNC(=O)c1cncc(-c2ccc(C#N)cc2)n1
solubility [1]: 0.35 µg/mL (≈ 1.07 µM)
IC50 [2]: 150 nM
IC50 [3]: 1000 nM
IC50 [4]: 450 nM
IC50 [5]: 9400 nM

O=C(NCc1cccnc1N1CCOCC1)c1cncc(-c2ccc(OC(F)(F)F)cc2)n1
solubility [1]: > 50 µg/mL
bioavailability [10]: 18.2%
Cmax [18]: 150 ng/mL
Activity [11]: 93.2%
IC50 [2]: 19 nM
inhibition [12]: > 60%
Vd [13]: 3.3 L/kg
half-life [14]: 1.9 h
IC50 [3]: 1500 nM
clearance [6]: 98 µL/min
IC50 [4]: 85 nM
inhibition [16]: > 60%
Activity [19]: Dose-dependent effect
ED50 [19]: 78 mg/kg
IC50 [5]: 480 nM
inhibition [17]: > 60%
half-life [20]: 1.6 h
Ratio IC50 [9]: 79

Cc1cccc(NC(=O)c2cncc(-c3ccc(Cl)cc3)n2)c1
solubility [1]: < 0.1 µg/mL
IC50 [2]: 6 nM
IC50 [3]: 8200 nM
IC50 [4]: 280 nM
IC50 [5]: 960 nM
Ratio IC50 [9]: > 1000

Cc1cc(C)cc(NC(=O)c2cncc(-c3ccc(Cl)cc3)n2)c1
solubility [1]: < 0.1 µg/mL
IC50 [2]: 3 nM
IC50 [3]: 5000 nM
CL [6]: 83 µL/min
IC50 [4]: 52 nM
IC50 [5]: 490 nM
Ratio IC50 [21]: > 1600
Ratio IC50 [9]: > 1000

O=C(Nc1cccnc1)c1cncc(-c2ccc(Cl)cc2)n1
IC50 [5]: 18000 nM

CCOc1ccc(-c2cncc(C(=O)Nc3cc(C)cc(C)c3)n2)cc1
solubility [1]: < 0.1 µg/mL
IC50 [2]: 2 nM
IC50 [3]: 360 nM
IC50 [4]: 12 nM
IC50 [5]: 56 nM

COc1cc(NC(=O)c2cncc(-c3ccc(Cl)cc3)n2)cc(OC)c1
solubility [1]: < 0.1 µg/mL
IC50 [2]: 6 nM
IC50 [3]: 6200 nM
IC50 [4]: 190 nM
IC50 [5]: 1070 nM
Ratio IC50 [9]: > 1000

COc1cc(NC(=O)c2ccc(-c3ccc(Cl)cc3)o2)cc(OC)c1
solubility [1]: < 0.1 µg/mL
CL [6]: 140 µL/min

Cc1cc(C)cc(NC(=O)c2cncc(-c3ccc(OC(F)(F)F)cc3)n2)c1
solubility [1]: < 0.1 µg/mL
inhibition [7]: 93%
IC50 [5]: 58 nM
